Ten compounds from ChEMBL document CHEMBL1152799, “Mixed kappa/mu opioid receptor agonists: the 6 beta-naltrexamines” (J Med Chem, 2009) can be followed below.

pEC50, pKi: −log10 of the molar value. Calls of active or inactive are those of the source. The calls are words filed in the database; no cut-off is given here.

For test [1], the target named is T1, Kappa-type opioid receptor (Homo sapiens, UniProt P41145). Briefly: Agonist activity at human kappa opioid receptor expressed in CHO cell membrane assessed as stimulation of [35S]GTPgammaS binding relative to U69593. It counts as functional, cell membranes. In short, it runs like this:
(§1)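 Membranes from CHOκ (human KOR, grown in DMEM-F12) or C6μ (rat MOR, DMEM) cells, 20 μg, incubated 60 min at 25 °C in 20 mM Tris-HCl pH 7.4, 5 mM MgCl2, 100 mM NaCl, 2.2 mM fresh DTT, 30 μM GDP, 0.1 nM [35S]GTPγS with compound; filtered on GF/C, scintillation counting; efficacy versus U69593 (KOR) or DAMGO (MOR); mean ± SEM of three experiments.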

Test [2] deals with Mu-type opioid receptor (Rattus norvegicus) (UniProt P33535). Briefly: Antagonist activity at rat mu opioid receptor expressed in rat C6 cell membrane assessed as DAMGO-stimulated of [35S]GTPgammaS binding. It counts as functional, cell membranes. The essentials:
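C6 glioma membranes with stably expressed rat MOR; antagonism of DAMGO-stimulated [35S]GTPγS binding reported as Ke; incubation 60 min, 25 °C, in Tris-HCl pH 7.4 with MgCl2, NaCl, DTT, 30 μM GDP, 0.1 nM [35S]GTPγS; filtration and scintillation read-out.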
For orientation: GTPγS is a poorly hydrolysed GTP analogue; its binding reports G protein activation.

In test [3] the target is T1, Kappa-type opioid receptor. Briefly: Agonist activity at human kappa opioid receptor expressed in CHO cell membrane assessed as stimulation of [35S]GTPgammaS binding. It counts as functional, cell membranes. The essentials: as §1
Test [4] concerns the target T2, Mu-type opioid receptor (Rattus norvegicus, UniProt P33535). Briefly: Displacement of [3H]diprenorphine from rat mu opioid receptor expressed in rat C6 cell membrane by liquid scintillation and luminescence counter. A general note: Displacement assays read how much labelled ligand stays bound in the presence of the test substance.
Test [5] concerns the target Mu-type opioid receptor (Rattus norvegicus) (UniProt P33535). Briefly: Agonist activity at rat mu opioid receptor expressed in rat C6 cell membrane assessed as stimulation of [35S]GTPgammaS binding relative to DAMGO. It counts as functional, cell membranes. In short, it runs like this:
as §1

Test [6] addresses T1, Kappa-type opioid receptor. Briefly: Displacement of [3H]diprenorphine from human kappa opioid receptor expressed in CHO cell membrane by liquid scintillation and luminescence counter.
The target in test [7] is T2, Mu-type opioid receptor. Briefly: Agonist activity at rat mu opioid receptor expressed in rat C6 cell membrane assessed as stimulation of [35S]GTPgammaS binding. It counts as functional, cell membranes. The essentials:
as §1

T1 sequence (P41145 whole entry): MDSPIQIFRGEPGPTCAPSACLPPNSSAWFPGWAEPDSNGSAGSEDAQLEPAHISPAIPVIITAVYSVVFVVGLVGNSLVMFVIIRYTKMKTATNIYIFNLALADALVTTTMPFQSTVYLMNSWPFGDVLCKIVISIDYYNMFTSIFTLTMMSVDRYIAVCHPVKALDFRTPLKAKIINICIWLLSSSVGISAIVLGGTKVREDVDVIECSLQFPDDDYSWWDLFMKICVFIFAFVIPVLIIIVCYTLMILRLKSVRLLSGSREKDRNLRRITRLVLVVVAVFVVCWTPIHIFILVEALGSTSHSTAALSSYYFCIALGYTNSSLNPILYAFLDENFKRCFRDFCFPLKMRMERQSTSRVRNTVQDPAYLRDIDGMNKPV
T2 sequence (P33535 whole entry): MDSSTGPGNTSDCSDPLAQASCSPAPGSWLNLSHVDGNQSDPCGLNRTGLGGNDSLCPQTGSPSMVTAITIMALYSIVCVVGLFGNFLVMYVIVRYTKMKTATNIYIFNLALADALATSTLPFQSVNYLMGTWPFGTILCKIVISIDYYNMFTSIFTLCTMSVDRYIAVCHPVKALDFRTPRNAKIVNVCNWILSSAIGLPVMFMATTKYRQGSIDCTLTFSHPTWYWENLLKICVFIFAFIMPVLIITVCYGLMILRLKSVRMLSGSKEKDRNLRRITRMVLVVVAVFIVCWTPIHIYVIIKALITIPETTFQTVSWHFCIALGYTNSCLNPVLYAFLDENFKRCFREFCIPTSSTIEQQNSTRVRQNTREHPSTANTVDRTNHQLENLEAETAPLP
Sequence of Mu-type opioid receptor (Rattus norvegicus) (P33535 whole entry): as above

The pEC50 is −log10 of the EC50, conventionally taken in molar units. For orientation: pKi means the Ki on a negative log10 scale, so that one unit is a factor of ten. As to `O=C(/C=C/c1ccccc1)N[C@@H]1CC[C@@]2(OC(=O)c3ccccc3)[C@H]3Cc4ccc(O)c5c4[C@@]2(CCN3CC2CC2)[C@H]1O5`, the Activity in test [1] worked out at 26%. Also, in test [2], the Ke came out at 0.41 nM. Besides, the negative-log EC50 (pEC50) in test [3] was 8.01. The values for the pKi in test [4] and in test [6] were 9.38 and 8.96, respectively. Further, the outcome in test [5] was inactive.

In the case of `O=C(/C=C/c1ccccc1)N[C@@H]1CC[C@@]2(OCc3ccccc3)[C@H]3Cc4ccc(O)c5c4[C@@]2(CCN3CC2CC2)[C@H]1O5`, the results for the Activity in test [1] and in test [5] were 97% and 19%, respectively. Moreover, the pEC50 in test [3] is 9.11; in test [7] it was 8.70. In addition, the results for the pKi in test [4] and in test [6] were 9.80 and 9.07, respectively.

Regarding `O=C(/C=C/c1ccccc1)N[C@@H]1CC[C@@]2(O)[C@H]3Cc4ccc(O)c5c4[C@@]2(CCN3CC2CC2)[C@H]1O5`, the Activity in test [1] was 100%; in test [5], 21%. The values for the pEC50 in test [3] and in test [7] were 9.92 and 8.74, respectively. The pKi is 9.77 in test [4] and 10.37 in test [6].

As to `COc1ccccc1/C=C/C(=O)N[C@@H]1CC[C@@]2(O)[C@H]3Cc4ccc(O)c5c4[C@@]2(CCN3CC2CC2)[C@H]1O5`, the values for the Activity in test [1] and in test [5] were 105% and 21%, respectively.

For the compound `O=C(/C=C/c1ccccc1Cl)N[C@@H]1CC[C@@]2(O)[C@H]3Cc4ccc(O)c5c4[C@@]2(CCN3CC2CC2)[C@H]1O5`, the Activity in test [1] came out at 97%; in test [5], 17%. For the same compound, the pEC50 in test [3] was 9.40; in test [7] it was 7.92. Further, the pKi in test [4] is 10.10; in test [6], 9.57.

In the case of `O=C(/C=C/c1cccc([N+](=O)[O-])c1)N[C@@H]1CC[C@@]2(O)[C@H]3Cc4ccc(O)c5c4[C@@]2(CCN3CC2CC2)[C@H]1O5`, the Activity amounted to 100% in test [1] and 20% in test [5]. Besides, the results for the pEC50 in test [3] and in test [7] were 9.92 and 9.74, respectively. Moreover, the pKi in test [4] is 9.96; in test [6], 9.44.

As for `O=C(/C=C/c1ccccc1)N[C@@H]1CC[C@@]2(OC(=O)Cc3ccccc3)[C@H]3Cc4ccc(O)c5c4[C@@]2(CCN3CC2CC2)[C@H]1O5`, the Activity in test [1] came out at 76%; in test [5] it was 41%. The pEC50 was 9.31 in test [3] and 8.89 in test [7]. The pKi in test [4] is 9.55; in test [6], 9.59.

For the compound `O=C(/C=C/c1ccccc1[N+](=O)[O-])N[C@@H]1CC[C@@]2(O)[C@H]3Cc4ccc(O)c5c4[C@@]2(CCN3CC2CC2)[C@H]1O5`, the results for the Activity in test [1] and in test [5] were 81% and 6.7%, respectively. Besides, the values for the pEC50 in test [3] and in test [7] were 8.72 and 9.16, respectively. In addition, the pKi in test [4] was 9.46; in test [6] it was 9.52.

On to `CC(=O)O[C@@]12CC[C@@H](NC(=O)/C=C/c3ccccc3)[C@@H]3Oc4c(O)ccc5c4[C@@]31CCN(CC1CC1)[C@@H]2C5`, for which the Activity in test [1] came to 97%; in test [5], 19%. Besides, the pEC50 was 8.62 in test [3] and 9.00 in test [7]. Further, the pKi in test [4] was 9.68; in test [6] it was 9.23.

Take `C=CCO[C@@]12CC[C@@H](NC(=O)/C=C/c3ccccc3)[C@@H]3Oc4c(O)ccc5c4[C@@]31CCN(CC1CC1)[C@@H]2C5`: the Activity in test [1] was found to be 120%; in test [5] it was 39%. The pEC50 in test [3] is 10.10; in test [7], 9.22. Also, the pKi in test [4] is 9.60; in test [6] it was 9.92.
